# An excerpt weighted towards active compounds, which were near 9.6% of everything screened.
# BaF3 parental = parental Ba/F3 cell viability inhibition, counter-screen for JAK2V617F inhibitor project, murine pro-B, CellTiter-Glo luminescence; CellTiter-Glo ATP luminescence; inhibition, % at 5.6 µM; actives 1.1% (n = 220,000);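 active means inhibition above a per-campaign cutoff, the mean inhibition of all tested compounds plus 3 SD, cut at about 27% in these data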;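 further: 0% = DMSO wells and 100% = JAK Inhibitor I control wells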
# MT stabilize HCS = microtubule stabilizers in HeLa cells, primary screen, imaging, high-content imaging; HeLa tubulin immunostaining HCS, 24 h; share of cells brighter than vehicle mean+2SD; % tubulin-high responders, % at 10 µM; actives 0.83% (n = 200,000); AID 2205, 2009;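 active means plate Z-score above 3 for both tubulin-high and condensed-nucleus cell shares, with cell loss under 80%, at 10 µM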;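 further: anti alpha tubulin signal scored within the nucleus-defined area of each cell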
# APP transl inh = inhibitors of APP translation via 5'UTR reporter, primary screen, APP 5'UTR luciferase, SH-SY5Y cells | SH-SY5Y APP 5'UTR-luciferase reporter, luminescence | inhibition, % at 2 µM | actives 0.82% (n = 190,000);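 active means inhibition above a set limit, derived from the sample mean plus 3 SD, cut at about 45% in these data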
# Ba/F3 V617F tox = reduced viability of JAK2V617F-dependent Ba/F3 cells, primary screen, JAK2V617F inhibitor project, cell-based, Ba/F3 EpoR-JAK2V617F, luminescence | ATP luminescence | actives 1.1% (n = 220,000) | inhibition, % at 5.6 µM;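 active means inhibition above the campaign mean plus 3 SD over all tested compounds, cut at about 24% in these data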;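 further: cytokine-independent growth of Ba/F3 cells driven by EpoR plus mutant JAK2; 0% = DMSO-treated cells and 100% = JAK inhibitor I control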
# bCat nuc transl = modulators of beta-catenin nuclear translocation, primary screen, imaging, HeLa cells, immunofluorescence, high-content; nuclear translocation activity, % at 5 µM; AID 1665, 2009; actives 0.3% (n = 190,000);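 active means nuclear translocation activity above 50% at 5 µM, with a well cell count of 50 or more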;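 further: per-cell ratio of nuclear to cytoplasmic median beta-catenin stain intensity; plate controls were DMSO negative control for no effect and GSK-3 inhibitor IX positive control for full effect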
#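 Read-out: Nuclear/cytoplasmic beta-catenin signal ratio, % activation | Assay system: Human HeLa cell line | Times: 24 h compound exposure at 37°C, 5% CO2 | Signal: Fluorescence imaging of beta-catenin antibody stain plus DAPI | Dosing: 5 µM primary, 0.02–20 µM confirmation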
# L major viab = Leishmania major promastigote growth inhibition, primary screen. Leishmania major promastigotes, resazurin fluorescence viability. inhibition, % at 10 µM. actives 9% (n = 200,000); in the data active means inhibition above about 50%;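 further: promastigotes grown with compound for 44 hours at 28 °C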
# * hit, by the source's call; / = no result shown.
SMILES,BaF3 parental,MT stabilize HCS,APP transl inh,Ba/F3 V617F tox,bCat nuc transl,L major viab
O=C1NCCCC2c3c(cc(Br)c(O)c3Br)OC12N1CCOCC1 (configuration not stated),4.6,2.9,0.1,1.4,-3.2,-0.3
CCn1c(-c2ccccc2)c(C(=O)CCl)c2ccccc21,3.3,3.5,-2.8,-3.7,-2.6,98.7*
CC1=CC(C)(C)N(C(=O)CN2C(=O)c3ccccc3C2=O)c2ccccc21,1.4,6.0,-4.5,-2.1,2.0,7.3
Cc1ccc(CN2C(=O)/C(=C\c3ccc(C(=O)NCc4cccnc4)cc3)Oc3ccccc32)cc1,-2.2,2.1,71.7*,-4.4,1.3,1.4
Cc1cccc(N2CCN(C(=S)c3ccc(-c4ccccc4[N+](=O)[O-])o3)CC2)c1,5.9,23.2*,-4.8,-1.7,0.8,26.0
COc1ccc(OCC(O)CNC(=O)c2c(-c3ccccc3)noc2C)cc1 (configuration not stated),-0.7,/,/,-6.3,1.0,/
O=C(Nc1ccccc1)N1CCC(c2nc(-c3ccc(S(=O)(=O)N4CCOCC4)cc3)no2)CC1,9.1,26.2*,7.9,-4.0,-2.4,11.5
CN(C)c1ccc(CN(C)C2CCCCC2)cc1,4.2,1.2,-9.8,-0.8,/,24.6
CCOP(=O)(OCC)C(Nc1ccc(F)cc1)c1ccccc1 (configuration not stated),5.5,/,/,-5.4,0.2,/
CC(=O)Nc1ccc(CN2CCCC(C(=O)c3ccc(C(F)(F)F)cc3)C2)cc1 (configuration not stated),6.5,2.3,4.1,-0.5,-1.0,82.2*
CSc1ccc(CN2CCC(C(=O)NCc3ccc(C)cc3)CC2)cc1,11.7,2.4,-6.6,2.0,5.8,92.1*
CC(C)CNS(=O)(=O)c1ccc(CCC(=O)NCc2ccncc2)cc1,89.8*,1.0,-23.6,1.5,-3.0,-0.6
Cc1ccc(-n2cccn2)c(CN2CCCC(CNC(=O)c3ccc(F)cc3)C2)c1 (configuration not stated),8.9,3.1,10.4,2.7,0.2,-3.2
CCOCCCNC(=O)C(NC(=O)Cc1cccs1)c1ccc(Cl)cc1 (configuration not stated),6.0,2.3,-13.0,2.0,1.0,2.7
COc1ccc(/C=C\C(=O)c2c(O)ccc3c(C)cc(=O)oc23)cc1OC,1.2,2.9,-2.1,-3.5,1.8,100.2*
COc1ccc(S(=O)(=O)N(C)CC(=O)NCCC2=CCCCC2)cc1C,6.9,3.7,-0.4,6.8,/,0.3
Cc1cc(C)n(-c2nc(N(c3ccccc3)c3ccccc3)nc(-n3nc(C)cc3C)n2)n1,1.0,3.0,4.1,0.8,-0.8,54.1*
O=C(O)C1CCCCC1C(=O)N1CC=C(c2ccccc2)CC1 (configuration not stated),11.8,3.2,-5.6,-3.0,-2.5,60.6*
O=C(CSc1nnc(-c2ccccc2)c(-c2ccccc2)n1)N1CCc2ccccc21,5.3,3.1,-10.7,0.2,1.2,56.7*
NS(=O)(=O)c1ccc(CNC(=O)/C=C/c2ccco2)cc1,56.1*,/,/,92.8*,1.5,/
Fc1ccc2nc(Nc3nc4cc5c(cc4s3)OCO5)sc2c1,1.1,4.7,-86.7,-2.3,1.8,-3.7
COc1ccccc1NC(=S)NC1CCC(CC2CCC(NC(=S)Nc3ccccc3OC)CC2)CC1 (configuration not stated),2.9,2.1,8.6,-5.5,3.8,15.0
Cc1c(C(=O)c2ccc([N+](=O)[O-])cc2)c(=O)n(C)c(=O)n1C,-0.6,3.9,-3.7,-4.2,-0.5,-0.2
COc1cccc(CC2(CO)CCCN(Cc3cc(F)ccc3-n3cccn3)C2)c1 (configuration not stated),6.0,5.1,3.7,-0.3,0.1,10.3
Cc1ccc(OCC(O)CN2CC3(C)CC2CC(C)(C)C3)cc1 (configuration not stated),3.6,1.9,6.8,-2.8,-1.1,-2.1
SMILES,BaF3 parental,MT stabilize HCS,APP transl inh,Ba/F3 V617F tox,bCat nuc transl,L major viab
CCC(NC(=O)c1ccc([N+](=O)[O-])cc1[N+](=O)[O-])c1ccccc1 (configuration not stated),1.9,1.9,-0.3,0.6,0.1,91.8*
CCOC(=O)N1CCC(NC(=O)c2cc3cc4cc(OC)ccc4nc3o2)CC1,6.8,3.4,6.5,0.6,0.2,32.0
O=C(O)c1ccc(NC(=O)C2(c3ccccc3)CCCC2)cc1,-0.8,/,/,-4.3,0.9,/
COc1ccc2[nH]c(=O)c(CN(Cc3ccc4c(c3)OCO4)C(C)=O)cc2c1,7.3,1.3,5.5,3.2,-6.2,-1.9
CC(NC(=O)CSc1nnc(-c2cccc(S(=O)(=O)N3CCCCC3)c2)o1)C12CC3CC(CC(C3)C1)C2 (configuration not stated),6.3,0.7,-1.0,-2.0,/,95.8*
Cc1cccc(C)c1NC(=O)CSc1nc(-c2ccco2)cc(C(F)(F)F)n1,3.1,41.0*,3.4,2.3,3.5,1.7
COc1cccc(Oc2cnc(N)nc2-c2ccc(OC)cc2O)c1,62.1*,20.0,60.8*,68.4*,1.6,36.1
COc1ccc2nc(C)cc(Nc3ccccc3O)c2c1,4.7,6.5,5.7,0.2,1.4,59.4*
Cc1ccc2nc(N3CC(=O)Nc4ccccc43)nc(-c3ccccc3)c2c1,-2.8,7.1,6.8,8.1,2.0,7.5
CC(=O)C1=C(C)NC(SCC(=O)c2ccc(Cl)cc2Cl)=C(C#N)C1c1ccco1 (configuration not stated),1.4,5.4,-12.4,0.8,-1.1,61.4*
COc1ccc(C(C(=O)NC(C)(C)C)N(C(=O)CNC(=O)c2cccs2)c2ccc(NC(C)=O)cc2)cc1OC (configuration not stated),-4.6,2.6,-1.3,-5.9,0.8,-4.6
O=C(CN1C(=O)CCC1=O)c1ccc(-c2ccccc2)cc1,2.8,1.9,-28.2,-2.4,0.1,-8.3
CCOC(=O)NC(=O)/C(C#N)=C(/C)N(C)C,5.4,0.8,13.3,1.2,0.5,-10.1
CC(=O)N1CCN(c2ccc(Nc3ncnc4c3oc3ccccc34)cc2)CC1,11.0,2.6,/,4.8,-1.4,62.3*
CCOC(=O)c1cc2c(ccn2C)n1CC(=O)N(Cc1ccccc1)c1ccc(F)cc1,8.9,1.3,-0.3,-0.4,-2.3,97.8*
COc1ccc(N2CCC(CNC(=S)Nc3cccc(C)c3)C2)cc1 (configuration not stated),3.8,2.6,11.9,1.0,0.1,72.4*
Cn1c(SCC(=O)N(C2CCCCC2)C2CCCCC2)nnc1-c1cccs1,3.2,27.5*,-22.2,4.9,/,17.7
CN1CCN(C2=C(Cl)C(=O)N(CCc3ccccc3)C2=O)CC1,4.5,3.3,-22.8,-3.0,-0.8,93.4*
CCOc1ccccc1NC(=O)NCc1ccco1,2.7,/,/,-4.6,-0.1,/
c1ccc(C2CCC(N3CCNCC3)CC2)cc1 (configuration not stated),7.1,4.3,-8.3,6.9,0.0,91.4*
N#Cc1c(N)nc2c(c1-c1ccc3c(c1)OCO3)CCc1ccccc1-2,7.8,25.9*,/,2.1,6.3,26.7

# Bioassay records from PubChem BioAssay.
